Drawing on ChEMBL document CHEMBL3085642, “Synthesis and evaluation of novel 4-nitropyrrole-based 1,3,4-oxadiazole derivatives as antimicrobial and anti-tubercular agents” (Eur J Med Chem, 2013), this text covers MIC, Ratio and IC50 for eleven molecules.

pIC50: −log10 of the molar value. Values after ≈ are worked out from the molar mass of the structure shown.

The test system of assay [1] is Mycobacterium tuberculosis. Description: Antitubercular activity against Mycobacterium tuberculosis H37Rv after 7 days by resazurin microtitre assay. The settings on record: 168 h. The assay is classed as functional.
Assay [2] deals with Candida albicans. Description: Antifungal activity against Candida albicans after 48 hrs by two fold agar dilution method. Format: functional. The gist of the method:
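Two-fold serial dilutions in DMSO were tested against C. albicans by agar dilution. Cultures were incubated for 48 h at 35 °C and growth was monitored. MIC was taken as the lowest concentration (highest dilution) that arrested fungal growth.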
A general note: In agar dilution, organisms are placed on agar that contains the substance at set levels.

Assay [3] relates to Candida albicans. Description: Ratio of ampotericin-B MIC to compound MIC against Candida albicans. Format: functional.
Assay [4] relates to Staphylococcus aureus. Description: Ratio of ciprofloxacin MIC to compound MIC against Staphylococcus aureus ATCC 25923. The assay is classed as functional.
The subject of assay [5] is Staphylococcus aureus. Briefly: Antibacterial activity against methicillin-resistant Staphylococcus aureus ATCC 43866 by broth dilution method. The assay is classed as functional.
In assay [6] the test system is Staphylococcus aureus. Briefly: Ratio of ciprofloxacin MIC to compound MIC against methicillin-susceptible Staphylococcus aureus ATCC 35556. Format: functional.
A further assay relates to Vero. Description: Cytotoxicity against african green monkey Vero cells after 72 hrs by MTT assay. Format: cell-based. The settings on record: Chlorocebus sabaeus. The method, boiled down: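 Vero cells were exposed to compounds for 72 h. Viability was measured by cellular conversion of MTT into formazan (non-radioactive proliferation assay), and the cytotoxic concentration was reported as IC50.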
(In general: Formazan colour is commonly taken as a measure of viable cells.)

For a further assay, the system named is Klebsiella pneumoniae. Briefly: Antibacterial activity against Klebsiella pneumoniae by two fold broth dilution method. Format: functional. For orientation: Dilution methods test growth across graded concentrations, often in twofold steps.
Assay [7] has as its system Staphylococcus aureus. Description: Antibacterial activity against Staphylococcus aureus ATCC 25923 by two fold broth dilution method. The assay is classed as functional.
Assay [8] relates to Escherichia coli. Briefly: Antibacterial activity against Escherichia coli ATCC 25922 by two fold broth dilution method. The assay is classed as functional.
In assay [9] the test system is Bacillus spizizenii. Briefly: Antibacterial activity against Bacillus subtilis ATCC 6633 by two fold broth dilution method. Format: functional.
In assay [10] the test system is Staphylococcus aureus. Briefly: Antibacterial activity against methicillin-susceptible Staphylococcus aureus ATCC 35556 by broth dilution method. Format: functional.
The subject of assay [11] is Escherichia coli. Description: Ratio of ciprofloxacin MIC to compound MIC against Escherichia coli ATCC 25922. The assay is classed as functional.
The test system of assay [12] is Bacillus spizizenii. Description: Ratio of ciprofloxacin MIC to compound MIC against Bacillus subtilis ATCC 6633. The assay is classed as functional.
For assay [13], the system named is Staphylococcus aureus. Description: Ratio of ciprofloxacin MIC to compound MIC against methicillin-resistant Staphylococcus aureus ATCC 43866. The assay is classed as functional.

One may read the MIC as the lowest concentration that inhibits growth of the organism. One may read the pIC50 as the IC50 on a negative log10 scale, so that one unit is a factor of ten. For the molecule `Cn1cc([N+](=O)[O-])cc1-c1nnc(-c2ccc(C#N)cc2)o1`, the MIC in [1] was 84.6 µg/mL (≈ 287 µM); in the assay on Candida albicans [2], 1.56 µg/mL (≈ 5.28 µM); in the assay on Staphylococcus aureus [5], 1.56 µg/mL (≈ 5.28 µM); against Klebsiella pneumoniae, 12.5 µg/mL (≈ 42.3 µM); in the assay with Staphylococcus aureus [7], 0.78 µg/mL (≈ 2.64 µM); in the assay on Escherichia coli [8], 6.25 µg/mL (≈ 21.2 µM). In addition, the minimum inhibitory concentration (MIC) came out at 1.56 µg/mL (≈ 5.28 µM) against Bacillus spizizenii [9] and 0.39 µg/mL (≈ 1.32 µM) with Staphylococcus aureus [10]. Besides, the Ratio in the assay with Candida albicans [3], in the assay on Staphylococcus aureus [4] and with Staphylococcus aureus [6] was 2 in each case. The molecule also gave a pIC50 in the assay on Vero of 3.50.

Regarding `Cn1cc([N+](=O)[O-])cc1-c1nnc(-c2cc(-c3ccccc3)nc3ccc(Cl)cc23)o1`, the MIC with Candida albicans [2] was determined as 0.78 µg/mL (≈ 1.81 µM); against Staphylococcus aureus [5] it was 1.56 µg/mL (≈ 3.61 µM); with Klebsiella pneumoniae it was 12.5 µg/mL (≈ 28.9 µM); with Staphylococcus aureus [7], 0.39 µg/mL (≈ 0.903 µM); against Escherichia coli [8], 0.39 µg/mL (≈ 0.903 µM); in the assay on Bacillus spizizenii [9], 1.56 µg/mL (≈ 3.61 µM). Besides, the MIC with Staphylococcus aureus [10] is 0.39 µg/mL (≈ 0.903 µM). For the same molecule, the Ratio with Candida albicans [3], in the assay with Staphylococcus aureus [4] and in the assay on Escherichia coli [11] was 3 each time. The negative logarithm of the IC50 (pIC50) in the assay with Vero was 3.48.

As to `Cn1cc([N+](=O)[O-])cc1-c1nnc(-c2ccc[nH]2)o1`, the MIC is 29.3 µg/mL (≈ 113 µM) in [1]; 0.78 µg/mL (≈ 3.01 µM) against Candida albicans [2]; 0.78 µg/mL (≈ 3.01 µM) in the assay on Staphylococcus aureus [5]; 12.5 µg/mL (≈ 48.2 µM) against Klebsiella pneumoniae; 0.39 µg/mL (≈ 1.5 µM) in the assay with Staphylococcus aureus [7]; 1.56 µg/mL (≈ 6.02 µM) in the assay with Escherichia coli [8]. The minimum inhibitory concentration (MIC) in the assay on Bacillus spizizenii [9] is 0.78 µg/mL (≈ 3.01 µM); in the assay with Staphylococcus aureus [10], 0.39 µg/mL (≈ 1.5 µM). The Ratio in the assay on Candida albicans [3] was 3; in the assay on Staphylococcus aureus [4] it was 3; in the assay on Staphylococcus aureus [6] it was 2; in the assay with Bacillus spizizenii [12], 2; with Staphylococcus aureus [13], 2. Besides, in the assay on Vero, the negative logarithm of the IC50 (pIC50) is 3.68.

Turning to `Cn1cc([N+](=O)[O-])cc1-c1nnc(-c2ccc(Cl)cc2Cl)o1`, the MIC in assay [1] turned out to be 18.4 µg/mL (≈ 54.3 µM); against Candida albicans [2], 1.56 µg/mL (≈ 4.6 µM); against Staphylococcus aureus [5] it was 0.78 µg/mL (≈ 2.3 µM); against Klebsiella pneumoniae, 12.5 µg/mL (≈ 36.9 µM); in the assay with Staphylococcus aureus [7] it was 0.39 µg/mL (≈ 1.15 µM); in the assay on Escherichia coli [8], 1.56 µg/mL (≈ 4.6 µM). The MIC in the assay on Bacillus spizizenii [9] was found to be 0.78 µg/mL (≈ 2.3 µM); against Staphylococcus aureus [10], 0.39 µg/mL (≈ 1.15 µM). In addition, the Ratio in the assay with Candida albicans [3] worked out at 2; in the assay with Staphylococcus aureus [4], 3; with Staphylococcus aureus [6], 2; in the assay with Bacillus spizizenii [12] it was 2; in the assay on Staphylococcus aureus [13], 2. The pIC50 with Vero is 3.41.

`O=[N+]([O-])c1c[nH]c(-c2nnc(-c3cc(-c4ccccc4)nc4ccc(Cl)cc34)o2)c1`: the minimum inhibitory concentration (MIC) in assay [1] is 97.2 µg/mL (≈ 233 µM); against Candida albicans [2], 1.56 µg/mL (≈ 3.73 µM); with Staphylococcus aureus [5] it was 3.12 µg/mL (≈ 7.48 µM); against Klebsiella pneumoniae it was 25 µg/mL (≈ 59.8 µM); against Staphylococcus aureus [7], 1.56 µg/mL (≈ 3.73 µM); against Escherichia coli [8], 0.78 µg/mL (≈ 1.87 µM). The MIC in the assay with Bacillus spizizenii [9] was found to be 3.12 µg/mL (≈ 7.48 µM); against Staphylococcus aureus [10] it was 1.56 µg/mL (≈ 3.73 µM). Also, the Ratio in the assay on Escherichia coli [11] was 2. For the same molecule, the negative logarithm of the IC50 (pIC50) in the assay with Vero was 3.55.

As for `O=[N+]([O-])c1c[nH]c(-c2nnc(-c3ccc[nH]3)o2)c1`, the MIC in assay [1] stood at 15.7 µg/mL (≈ 64 µM); in the assay with Candida albicans [2], 1.56 µg/mL (≈ 6.36 µM); in the assay with Staphylococcus aureus [5], 1.56 µg/mL (≈ 6.36 µM); against Klebsiella pneumoniae it was 12.5 µg/mL (≈ 51 µM); in the assay on Staphylococcus aureus [7], 0.78 µg/mL (≈ 3.18 µM); in the assay on Escherichia coli [8], 0.78 µg/mL (≈ 3.18 µM). Further, the minimum inhibitory concentration (MIC) against Bacillus spizizenii [9] and against Staphylococcus aureus [10] was 1.56 µg/mL (≈ 6.36 µM) in each case. Besides, the Ratio in the assay on Staphylococcus aureus [4] and in the assay on Escherichia coli [11] was 2 in each case. The pIC50 with Vero was 3.64.

In the case of `Cn1cc([N+](=O)[O-])cc1-c1nnc(-c2ccccc2Br)o1`, the MIC worked out at 12.8 µg/mL (≈ 36.7 µM) in assay [1]; 1.56 µg/mL (≈ 4.47 µM) against Candida albicans [2]; 1.56 µg/mL (≈ 4.47 µM) against Staphylococcus aureus [5]; 12.5 µg/mL (≈ 35.8 µM) against Klebsiella pneumoniae; 0.78 µg/mL (≈ 2.23 µM) against Staphylococcus aureus [7]; 1.56 µg/mL (≈ 4.47 µM) in the assay on Escherichia coli [8]. Further, the MIC was 0.78 µg/mL (≈ 2.23 µM) in the assay with Bacillus spizizenii [9] and 0.39 µg/mL (≈ 1.12 µM) against Staphylococcus aureus [10]. The Ratio in the assay on Candida albicans [3], in the assay with Staphylococcus aureus [4], in the assay with Staphylococcus aureus [6] and with Bacillus spizizenii [12] was 2 throughout. Moreover, the pIC50 in the assay with Vero was 3.52.

On to `COc1cc(/C=C/c2nnc(-c3cc([N+](=O)[O-])cn3C)o2)ccc1O`, for which the minimal inhibitory concentration (MIC) in assay [1] stood at 51.8 µg/mL (≈ 151 µM); against Candida albicans [2] it was 12.5 µg/mL (≈ 36.5 µM); with Staphylococcus aureus [5] it was 1.56 µg/mL (≈ 4.56 µM); against Klebsiella pneumoniae, 50 µg/mL (≈ 146 µM); against Staphylococcus aureus [7], 0.78 µg/mL (≈ 2.28 µM); against Escherichia coli [8], 3.12 µg/mL (≈ 9.13 µM). The figures for the minimum inhibitory concentration (MIC) against Bacillus spizizenii [9] and against Staphylococcus aureus [10] were 1.56 µg/mL (≈ 4.56 µM) and 0.39 µg/mL (≈ 1.14 µM), respectively. Further, the Ratio in the assay with Candida albicans [3], with Staphylococcus aureus [4] and in the assay on Staphylococcus aureus [6] was 2 in each case. This molecule also showed a negative logarithm of the IC50 (pIC50) in the assay on Vero of 3.69.

Consider `Cn1cc([N+](=O)[O-])cc1-c1nnc(C2CCCNC2)o1` (stereo not drawn), for which the MIC is 35.6 µg/mL (≈ 128 µM) in [1]; 1.56 µg/mL (≈ 5.63 µM) with Candida albicans [2]; 1.56 µg/mL (≈ 5.63 µM) against Staphylococcus aureus [5]; 12.5 µg/mL (≈ 45.1 µM) in the assay with Klebsiella pneumoniae; 0.78 µg/mL (≈ 2.81 µM) in the assay on Staphylococcus aureus [7]; 3.12 µg/mL (≈ 11.3 µM) against Escherichia coli [8]. For the same molecule, the MIC against Bacillus spizizenii [9] was 1.56 µg/mL (≈ 5.63 µM); against Staphylococcus aureus [10], 0.39 µg/mL (≈ 1.41 µM). The Ratio in the assay on Candida albicans [3], with Staphylococcus aureus [4] and in the assay with Staphylococcus aureus [6] was 2 throughout. Further, in the assay with Vero, the pIC50 was 3.21.

Turning to `Cn1cc([N+](=O)[O-])cc1-c1nnc(Cc2ccccc2F)o1`, the MIC turned out to be 8.6 µg/mL (≈ 28.5 µM) in [1]; 1.56 µg/mL (≈ 5.16 µM) against Candida albicans [2]; 1.56 µg/mL (≈ 5.16 µM) with Staphylococcus aureus [5]; 12.5 µg/mL (≈ 41.4 µM) with Klebsiella pneumoniae; 0.78 µg/mL (≈ 2.58 µM) against Staphylococcus aureus [7]; 1.56 µg/mL (≈ 5.16 µM) against Escherichia coli [8]. Besides, the minimum inhibitory concentration (MIC) was 0.78 µg/mL (≈ 2.58 µM) in the assay with Bacillus spizizenii [9] and 1.56 µg/mL (≈ 5.16 µM) with Staphylococcus aureus [10]. Besides, the Ratio in the assay with Candida albicans [3], with Staphylococcus aureus [4] and in the assay with Bacillus spizizenii [12] was 2 throughout. In the assay on Vero, this molecule showed a negative-log IC50 (pIC50) of 3.61.

Turning to `COc1cccc(-c2nnc(-c3cc([N+](=O)[O-])cn3C)o2)c1`, the minimum inhibitory concentration (MIC) was determined as 37.4 µg/mL (≈ 125 µM) in assay [1]; 1.56 µg/mL (≈ 5.2 µM) with Candida albicans [2]; 1.56 µg/mL (≈ 5.2 µM) against Staphylococcus aureus [5]; 12.5 µg/mL (≈ 41.6 µM) against Klebsiella pneumoniae; 0.78 µg/mL (≈ 2.6 µM) in the assay with Staphylococcus aureus [7]; 3.12 µg/mL (≈ 10.4 µM) with Escherichia coli [8]. Moreover, the MIC with Bacillus spizizenii [9] is 1.56 µg/mL (≈ 5.2 µM); in the assay with Staphylococcus aureus [10], 0.39 µg/mL (≈ 1.3 µM). For the same molecule, the Ratio in the assay on Candida albicans [3], with Staphylococcus aureus [4] and in the assay on Staphylococcus aureus [6] was 2 each time. Besides, in the assay with Vero, the pIC50 is 3.52.
